≈ marks a conversion by molar mass, not a printed value.
What was measured:
[1] = Volume of distribution at steady state in C3H/HeJ mouse at 1.2 mg/kg, iv measured upto 24 hrs; details: in vivo
[2] = Intrinsic clearance in human liver microsomes at 1 uM incubated for 5 to 60 mins in presence of NADPH by LC-MS/MS analysis; type: ADME, Microsome
Outline: (§1)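 Liver microsomes 0.5 mg/ml, compound 1 μM in 100 mM phosphate pH 7.4; started with 1 mM NADPH (final). Sampled 0–60 min, quenched in cold acetonitrile, parent remaining by LC-MS/MS; ln % remaining versus time fitted by linear regression.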

[3] = Clearance in C3H/HeJ mouse at 1.2 mg/kg, iv measured upto 24 hrs; details: in vivo
[4] = Fraction unbound in CD-1 mouse plasma at 10 uM incubated for 4 hrs by LC-MS/MS-based equilibrium dialysis method; type: ADME, cell-free
Outline: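 Rapid equilibrium dialysis: 10% CD-1 mouse plasma in isotonic buffer spiked to 10 μM compound, 1% DMSO final, against phosphate buffer pH 7.4; 37 °C, 900 rpm, 4 h. Matrix-matched samples precipitated with methanol, LC-MS/MS; fu corrected for plasma dilution.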

[5] = AUC (0 to infinity) C3H/HeJ mouse at 1.2 mg/kg, iv measured upto 24 hrs; details: in vivo
[6] = Solubility of compound in PBS at 0.2 to 0.5 mg after 48 hrs by LC-MS/MS based shake flask method; type: physicochemical
[7] = Apparent permeability from apical to basolateral side in human Caco2 cells at 1 uM after 15 to 60 mins by LC-MS/MS analysis; type: ADME, cell-based; details: caco-2, 1 µM
Outline: (§2)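 Caco-2 monolayers (passage 94–105) used on day 21 on filter supports; 1 μM donor solution applied apical or basolateral, pH 7.4 both chambers, 37 °C, 500 rpm stirring. Receiver sampled at 15, 30, 60 min, donor at 60 min for mass balance; LC-MS/MS with warfarin internal standard.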

[8] = Cmax in C3H/HeJ mouse at 1.2 mg/kg, iv measured upto 24 hrs; details: in vivo
[9] = Half life in C3H/HeJ mouse at 1.2 mg/kg, iv measured upto 24 hrs; details: in vivo
Chlamydia trachomatis [10] = test: Antibacterial activity against Chlamydia trachomatis 434/Bu serovar L2/ATCC VR-902B in HeLa 229 cells infected with cell lysates from 48 hrs at 2.5 uM compound treated HeLa 229 cells with Chlamydia trachomatis infection assessed as inhibition of reinfection and measured after 48 hrs post re-infection by DAPI staining based arrayscan automated microscopic method relative to control; type: functional, organism-based
Outline: (§3)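 HeLa 229 cells infected with C. trachomatis L2 EBs at MOI 0.3–0.5; compound added in RPMI 1 h post infection; 44–48 h, then water lysis. 10-fold serial dilutions of lysate reinfect fresh HeLa; 44–46 h, methanol fixed, anti-Chlamydia/FITC antibody plus DAPI stain, IFUs counted by automated microscopy; % IFU versus DMSO control; three independent experiments, duplicates.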

Chlamydia trachomatis [11] = test: Antibacterial activity against Chlamydia trachomatis 434/Bu serovar L2/ATCC VR-902B in HeLa 229 cells infected with cell lysates from 48 hrs at 1 uM compound treated HeLa 229 cells with Chlamydia trachomatis infection assessed as inhibition of reinfection and measured after 48 hrs post re-infection by DAPI staining based arrayscan automated microscopic method relative to control; type: functional, organism-based
Outline: as §3

[12] = Efflux ratio of apparent permeability in human Caco2 cells at 1 uM after 15 to 60 mins by LC-MS/MS analysis; type: ADME, cell-based; details: caco-2, 1 µM
Outline: as §2

[13] = Intrinsic clearance in mouse liver microsomes at 1 uM incubated for 5 to 60 mins in presence of NADPH by LC-MS/MS analysis; type: ADME, Microsome
Outline: as §1

HeLa 229 = test: Cytotoxicity against human HeLa 229 cells assessed as cell viability at 10 uM after 48 hrs resazurin dye based fluorescence method relative to control; details: hela 229, 48 h
Outline: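 HeLa cells in colorless DMEM with 10% FBS, compound in 0.5% DMSO for 48 h; resazurin added, 3 h at 37 °C, 5% CO2, dark; fluorescence ex 535/em 595 nm; triplicate wells as percent of DMSO control.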

[14] = AUC (0 to infinity) C3H/HeOuJ mouse at 0.9 mg/kg, iv measured upto 24 hrs; type: ADME, organism-based; parameters: dose 0.9 mg/kg, route intravenous, time infinity; details: in vivo
Outline: (§4)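 Female C3H mice, three per dose and route; IV as 50 μL tail-vein injection in PBS with 10% cremophor, 5% EtOH, 4% DMSO; PO as 100 μL gavage in lipid-vehicle/water emulsion. Tail-vein blood at 10 min (IV) and 0.5–24 h; acetonitrile mixed, methanol extracted, LC-MS/MS against spiked blank blood standards; non-compartmental analysis, errors as SD.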

[15] = Cmax in C3H/HeOuJ mouse at 0.9 mg/kg, iv measured upto 24 hrs; type: ADME, organism-based; parameters: dose 0.9 mg/kg, route intravenous; details: in vivo
Outline: as §4

[16] = Volume of distribution at steady state in C3H/HeJ mouse at 0.9 mg/kg, iv measured upto 24 hrs; details: in vivo
[17] = Half life in C3H/HeOuJ mouse at 0.9 mg/kg, iv measured upto 24 hrs; type: ADME, organism-based; details: in vivo
Outline: as §4

[18] = Clearance in C3H/HeOuJ mouse at 0.9 mg/kg, iv measured upto 24 hrs; type: ADME, organism-based; details: in vivo
Outline: as §4

Row | SMILES | inhibition (Chlamydia trachomatis [10]) | inhibition (Chlamydia trachomatis [11]) | Activity (HeLa 229) | also measured
1 | Nc1c(Cc2cccc3ccccc23)c(C2CC2)c2n(c1=O)C(n1cc(-c3ccccc3)nn1)CS2 (racemic) | 91% | 90% | – | Vdss [1]: 27 L/kg; CLH [2]: 187 µL/min/mg; CL [3]: 0.51 L/h; Fu [4]: < 0.1%; AUC(0-inf) [5]: 0.1 µM·h; solubility thermodynamic at 48 h [6]: 0.31 µM (≈ 0.152 µg/mL); Papp [7]: 0.33 ×10⁻⁶ cm/s; Cmax [8]: 40 nM; t1/2 [9]: 3.7 h; Ratio [12]: 0.6; CLH [13]: 135 µL/min/mg
2 | CN(C)c1c(Cc2cccc3ccccc23)cc(=O)n2c1SCC2C(=O)Nc1ccccc1 (racemic) | 94% | 78% | 92% | –
3 | COc1c(Cc2cccc(C)c2C)cc(=O)n2c1SCC2C(=O)Nc1ccccc1 (racemic) | 51% | 22% | 89% | –
4 | COc1c(Cc2cccc3ccccc23)cc(=O)n2c1SCC2n1cc(-c2ccccc2)nn1 (racemic) | 81% | – | 87% | –
5 | Cc1cccc(NC(=O)C2CSc3c(NS(C)(=O)=O)c(Cc4cccc5ccccc45)cc(=O)n32)c1 (racemic) | -2% | – | 92% | –
6 | COc1c(Cc2cccc(C)c2C)c(N)c(=O)n2c1SCC2C(=O)Nc1ccccc1 (racemic) | 25% | – | 94% | –
7 | COC(=O)Nc1c(Cc2cccc3ccccc23)cc(=O)n2c1SCC2C(=O)Nc1ccccc1 (racemic) | 12% | – | 88% | –
8 | CC(=O)Nc1c(Cc2cccc3ccccc23)cc(=O)n2c1SCC2C(=O)Nc1ccccc1 (racemic) | 3% | 44% | 90% | –
9 | COc1c(Cc2cccc3ccccc23)c(N)c(=O)n2c1SCC2C(=O)Nc1ccccc1 (racemic) | 25% | – | 94% | –
10 | CS(=O)(=O)Nc1c(Cc2cccc3ccccc23)cc(=O)n2c1SCC2n1cc(-c2ccccc2)nn1 (racemic) | 88% | – | 91% | –
11 | COc1c(Cc2cccc(C)c2C)cc(=O)n2c1SCC2c1nc(-c2ccccc2)no1 (racemic) | 1% | – | 91% | –
12 | COc1c(Cc2cccc3ccccc23)cc(=O)n2c1SCC2C(=O)Nc1ccc(C)cc1 (racemic) | 94% | 62% | 89% | –
13 | Cc1cc(F)cc(NC(=O)C2CSc3c(NS(C)(=O)=O)c(Cc4cccc5ccccc45)cc(=O)n32)c1 (racemic) | 6% | 6% | 91% | –
14 | COc1c(Cc2cccc(C)c2C)cc(=O)n2c1SCC2C(=O)Nc1cc(C)cc(F)c1 (racemic) | 95% | 77% | 90% | AUC(0-inf) [14]: 0.95 µM·h; CLH [2]: 184 µL/min/mg; Cmax [15]: 410 nM; Fu [4]: 0.1%; Vdss [16]: 1.1 L/kg; solubility thermodynamic at 48 h [6]: 0.32 µM (≈ 0.145 µg/mL); t1/2 [17]: 1.2 h; CL [18]: 0.04 L/h; Papp [7]: 2.1 ×10⁻⁶ cm/s; Ratio [12]: 3.2; CLH [13]: 440 µL/min/mg
15 | COc1c(Cc2cccc3ccccc23)c(N)c(=O)n2c1SCC2C(=O)Nc1ccc(C)cc1 (racemic) | 51% | – | 91% | –
16 | CC(C)Nc1c(Cc2cccc3ccccc23)cc(=O)n2c1SCC2C(=O)Nc1ccccc1 (racemic) | 79% | 25% | 91% | –
17 | COc1c(Cc2cccc(C)c2C)cc(=O)n2c1SCC2C(=O)Nc1ccc(C)cc1 (racemic) | 98% | 71% | 88% | –
18 | COc1c(Cc2cccc(C)c2C)c(N)c(=O)n2c1SCC2c1nc(-c2ccccc2)no1 (racemic) | 17% | – | 94% | –
19 | COc1c(Cc2cccc(C)c2C)c(N)c(=O)n2c1SCC2C(=O)Nc1ccc(C)cc1 (racemic) | 56% | – | 93% | –
20 | CS(=O)(=O)Nc1c(Cc2cccc3ccccc23)cc(=O)n2c1SCC2c1nc(-c2ccccc2)n[nH]1 (racemic) | 20% | – | 93% | –
21 | COc1c(Cc2cccc(C)c2C)c(N)c(=O)n2c1SCC2C(=O)Nc1cc(C)cc(F)c1 (racemic) | 47% | – | 92% | –
22 | O=C(Nc1ccccc1)C1CSc2c(O)c(Cc3cccc4ccccc34)cc(=O)n21 (racemic) | 21% | – | 93% | –
23 | COc1c(Cc2cccc3ccccc23)cc(=O)n2c1SCC2C(=O)Nc1ccccc1 (racemic) | 24% | – | 91% | –
24 | Nc1c(Cc2cccc3ccccc23)c(C2CC2)c2n(c1=O)C(C(=O)Nc1ccccc1)CS2 (racemic) | 98% | 94% | – | –
25 | O=C(Nc1ccccc1)C1CSc2c(C3CC3)c(Cc3cccc4ccccc34)cc(=O)n21 (racemic) | 87% | 67% | – | –
